Bioassay records: PubChem BioAssay, The Scripps Research Institute Molecular Screening Center
This is a sample that favours compounds with a hit; in the whole collection about 0.63% have one here.
TRPML3 agonist: activates the human TRPML3 channel. Q8TDD5. activation, % at 3 µM. HEK293 TRPML3-YFP, Fluo-8 calcium fluorescence; 100% = the carbachol control signal. 220,000 tested, 0.29% active. AID 1448;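 active = activation above its plate's cutoff, the mean activation of the plate's test wells plus 3 SD, cut at about 12% in these data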;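 also: 0% = DMSO only wells and 100% = carbachol wells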
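Test system: TRPML3-YFP stable HEK293 cells. Doses: single point at 3 µM. Incubation: dye loading 1 h 37 °C then 30 min ambient, 125 s read. Signal: Fluo-8 calcium dye fluorescence, ex 470-495, em 515-575 nm. Measure: percent activation from peak-to-basal fluorescence ratio, scaled between DMSO and carbachol.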
IDE cell inh: cellular human IDE inhibition; P14735; HEK cells, FAbetaB cleavage, fluorescence polarization; inhibition, % at 5.59 µM; 320,000 tested, 0.41% active; AID 434962;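 active = percent inhibition above the average of all tested compounds plus 3 SD, set per screening campaign, cut at about 16% in these data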;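 also: IDE supplied by intact live HEK cells; FP after avidin binding of uncleaved biotin substrate so inhibition keeps polarization high; 0% = DMSO wells and 100% = 60 µM reference IDE inhibitor Ii1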
Target sequence (P14735 whole entry, looked up): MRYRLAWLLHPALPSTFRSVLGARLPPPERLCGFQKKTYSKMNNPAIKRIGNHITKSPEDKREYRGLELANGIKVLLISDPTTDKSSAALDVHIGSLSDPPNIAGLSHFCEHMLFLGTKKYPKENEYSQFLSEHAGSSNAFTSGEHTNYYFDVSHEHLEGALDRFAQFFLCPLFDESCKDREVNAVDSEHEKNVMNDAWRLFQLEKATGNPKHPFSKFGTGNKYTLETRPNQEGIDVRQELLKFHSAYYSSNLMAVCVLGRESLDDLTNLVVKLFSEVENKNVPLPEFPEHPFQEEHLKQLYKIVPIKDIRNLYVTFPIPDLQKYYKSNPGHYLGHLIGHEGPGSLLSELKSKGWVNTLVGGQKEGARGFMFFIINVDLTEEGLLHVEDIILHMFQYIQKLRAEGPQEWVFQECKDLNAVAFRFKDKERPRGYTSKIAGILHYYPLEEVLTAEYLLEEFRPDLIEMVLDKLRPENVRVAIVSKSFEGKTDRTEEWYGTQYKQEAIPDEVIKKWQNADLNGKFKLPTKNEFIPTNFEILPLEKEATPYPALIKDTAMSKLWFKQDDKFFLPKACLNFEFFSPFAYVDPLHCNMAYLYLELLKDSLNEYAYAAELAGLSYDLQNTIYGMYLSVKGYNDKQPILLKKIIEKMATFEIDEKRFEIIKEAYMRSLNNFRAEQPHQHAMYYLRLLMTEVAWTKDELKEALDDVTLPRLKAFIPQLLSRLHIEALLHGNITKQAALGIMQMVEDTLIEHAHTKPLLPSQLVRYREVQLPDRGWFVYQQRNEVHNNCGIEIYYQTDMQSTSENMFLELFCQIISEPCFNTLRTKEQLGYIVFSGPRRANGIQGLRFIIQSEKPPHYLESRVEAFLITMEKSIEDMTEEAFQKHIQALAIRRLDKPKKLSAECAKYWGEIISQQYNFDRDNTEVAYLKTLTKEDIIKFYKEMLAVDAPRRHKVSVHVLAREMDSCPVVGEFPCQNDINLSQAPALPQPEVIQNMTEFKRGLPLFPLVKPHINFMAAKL
zfTRPN1 agonist: zebrafish TRPN1 (NompC) channel agonism; HEK293 zebrafish TRPN1-YFP, Fluo-8 calcium fluorescence; 100% = response to 87 µM carbachol; activation, % at 3 µM; AID 1424; 220,000 tested, 0.18% active;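 active = activation above its plate's cutoff, the mean activation of test wells on that plate plus 3 SD, cut at about 19% in these data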;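 also: 0% = DMSO alone and 100% = 87 µM carbachol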
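Material: zebrafish TRPN1-YFP in HEK293 cells. Doses: one dose of 3 µM, 0.3% DMSO. Incubation: dye 1 h 37 °C plus 30 min RT. Measured by: intracellular calcium fluorescence with Fluo-8.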
IDE act: activators of human insulin-degrading enzyme in cells; activation, % at 5.96 µM; 340,000 tested, 0.073% active; HEK cells, FAbeta-B cleavage, fluorescence polarization; 0% vehicle, 100% cell-free pure enzyme wells;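 active = activation above the mean of all tested compounds plus 3 SD, set per screening campaign, cut at about 17% in these data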
IDE inh confirm: cellular human IDE inhibition, confirmation; inhibition, % at 5.59 µM; HEK cells, FAbetaB cleavage, fluorescence polarization; AID 435028; shares compounds with IDE cell inh; 1,200 tested, 51% active;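 active = mean inhibition across triplicate wells above the cutoff set by the earlier primary insulin-degrading enzyme screen, cut at about 16% in these data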;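 also: 0% = DMSO wells and 100% = 60 µM reference IDE inhibitor Ii1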
HEK cytotox: kills HEK cells in IDE inhibitor counter-screen | shares compounds with IDE cell inh | HEK293 cytotoxicity, ATP luminescence | inhibition, % at 5.59 µM | 1,200 tested, 28% active; in the data active = inhibition above about 22%;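 also: 0% = vehicle wells and 100% = reference cytotoxic drug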
The depositor's hits bear a star; · = no result shown.

SMILES | TRPML3 agonist | IDE cell inh | zfTRPN1 agonist | IDE act | IDE inh confirm | HEK cytotox
COc1cc(OC)c(OC)cc1/C=C1\Oc2cc(OS(C)(=O)=O)ccc2C1=O | 3 | 20* | 5 | -20 | 18* | 6
COC(=O)c1c(C)[nH]c(C(=O)C(C)OC(=O)c2cnc(C)cn2)c1C (configuration not stated) | · | 1 | · | 4 | · | ·
Oc1c(C=Nc2ccccc2)sc2ccccc12 | 1 | -1 | 1 | -13 | · | ·
C#CCN1C(=O)S/C(=C/c2cc(C)n(CC)c2C)C1=O | 1 | 1 | 0 | -2 | · | ·
NC(=O)C1(S(=O)(=O)c2ccccc2)CCCCC1 | 1 | 1 | 0 | 2 | · | ·
Cc1cc(C)c(S(=O)(=O)N2CCN(S(=O)(=O)N3CCCCCC3)CC2)c(C)c1 | · | 0 | · | 0 | · | ·
CCOc1ccc2[nH]c3c(NCCc4ccc(OC)c(OC)c4)ncnc3c2c1 | -1 | 17* | -1 | -25 | 9 | 41*
Oc1ccc(Br)cc1C=Nc1ccc2c3c(cccc13)CC2 | 3 | 22* | 8 | -3 | 1 | 10
O=C(NCc1ccc(F)cc1)C1(S(=O)(=O)c2ccc(Cl)cc2)CC1 | · | -2 | · | 2 | · | ·
NC(=O)C1CCCN(C(=O)CCC(=O)c2cccs2)C1 (configuration not stated) | · | 2 | · | 2 | · | ·
O=C(CSc1nnc(-c2cccnc2)n1Cc1ccco1)c1ccc2ccccc2c1 | 0 | 10 | 0 | -4 | · | ·
CCN1C(=O)/C(=C/C=C2/Sc3ccc4ccccc4c3N2CCO)SC1=S | 0 | 24* | -1 | -6 | 9 | 13
COc1cc(/C=C2\CC/C(=C\c3cc(OC)c(O)c(OC)c3)C2=O)cc(OC)c1O | 1 | 7 | 2 | -3 | · | ·
C=CCn1c(O)c(N=NC(=S)Nc2cccc(C)c2)c2ccccc21 | 0 | 24* | -1 | -4 | 2 | 82*
Oc1[nH]c(N=C2N=c3ccccc3=N2)c2ccccc12 | 0 | 26* | -1 | -16 | 20* | 76*
O=[N+]([O-])c1ccc(S(=O)(=O)c2cccc(C(F)(F)F)c2)nc1 | · | 9 | · | -7 | · | ·
CCCc1cc(=O)oc2c3c(cc(OCC(=O)NCc4ccncc4)c12)OC(C)(C)CC3 | · | 23* | · | -25 | 8 | 25*
Cc1ccc([N+](=O)[O-])cc1S(=O)(=O)N1CCC(C)CC1 | 0 | 0 | -1 | · | · | ·
CCOC(=O)CC1C(=O)NCCN1c1nc2ccc(C)cn2c(=O)c1/C=C1\SC(=S)N(CC(C)C)C1=O (configuration not stated) | 5 | 56* | 32* | -186 | 58* | 10
COc1ccccc1N1CCN(c2ccnc3cc(Cl)ccc23)CC1 | · | 7 | · | -11 | · | ·
O=C(CSc1nc2ccc(Cl)cc2[nH]1)Nc1ccc2[nH]c(=O)[nH]c2c1 | · | -1 | · | 2 | · | ·
CCOc1ccc2[nH]c3c(NCCO)ncnc3c2c1 | · | · | · | -2 | · | ·
COc1ccc(-c2nnc3ccc(SCC(=O)Nc4nc5ccccc5s4)nn23)cc1OC | 0 | 18* | -1 | -24 | 5 | 11
N#Cc1ccc(NC(=O)Nc2ccc(Oc3ccc(NC(=O)Nc4ccc(C#N)cc4)cc3)cc2)cc1 | 1 | 9 | 3 | -1 | · | ·
CCOCCCNc1ncnc2c1[nH]c1ccccc12 | 1 | 21* | 4 | -7 | 8 | 38*
Cc1cccc(NC(=O)CSc2nc3ccccc3c(=O)n2C)c1 | · | -2 | · | 4 | · | ·
Cc1cc(C(=O)N2CCN(c3ccc(C(F)(F)F)cn3)CC2)c(C)o1 | 1 | 17* | 1 | -18 | 2 | 21
COc1cc(NC(=O)c2ccccc2-c2ccccc2)cc(OC)c1OC | 0 | 5 | 0 | · | · | ·
Cn1cnnc1SCC(=O)N1N=C2/C(=C/c3ccco3)CCCC2C1c1ccco1 (configuration not stated) | -1 | 17* | -1 | -24 | 9 | 13
CC(C)NC(=O)c1ccc2c(c1)N(CC(=O)Nc1ccccc1F)C(=O)C(C)(C)O2 | · | 3 | · | 5 | · | ·
